KCNK3 inh: human KCNK3 channel inhibition, primary screen; AID 602410; 340,000 tested, 0.84% active; B-score at 10 µM; CHO-KCNK3 thallium flux, FluxOR fluorescence; hits give low values;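 active means B-score under library mean minus 4 SD, starting fluorescence ratio at most library mean plus 5 SD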;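 further: more negative B-score means stronger inhibition of thallium flux through KCNK3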
KCNK9 block: blocks the human KCNK9 two-pore domain potassium channel; Q9NPC2; HEK293 KCNK9, FluxOR thallium flux fluorescence; hits give low values; B-score at 10 µM; 310,000 tested, 1.2% active; AID 488922;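 active means ratio B-score over 3 SD below the library mean, with starting fluorescence within 5 SD of its mean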;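 further: negative B-score means less thallium flux so channel inhibition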
hERG protect: shields human hERG channel from block by proarrhythmic agents. CHO-hERG, FluxOR thallium flux, dofetilide IC70 present. 310,000 tested, 0.51% active. AID 1511. activation (rescue from dofetilide block), less the hit threshold, % at 10 µM;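 active means activation above the mean of controls blocked by dofetilide plus 5 SD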;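 further: thallium influx through hERG after potassium depolarization seen as dye fluorescence rise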
Kir21 inh: inhibitors of mouse Kir2.1 inward-rectifier potassium channel | P35561 | AID 1672 | HEK293-Kir2.1, FluxOR thallium flux fluorescence; hits give low values | 310,000 tested, 0.85% active | B-score at 10 µM;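 active means fluorescence ratio B-score at or below minus 3 SD of library scores, with starting-brightness B-score within 2 SD, cut at about -4.2 in these data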;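 further: channel flux triggered by added potassium and thallium sulfate stimulus; B-score of peak minus minimum fluorescence over baseline after thallium stimulus; more negative B-score means stronger Kir2.1 block with less thallium influx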
Target sequence (P35561 whole entry, looked up): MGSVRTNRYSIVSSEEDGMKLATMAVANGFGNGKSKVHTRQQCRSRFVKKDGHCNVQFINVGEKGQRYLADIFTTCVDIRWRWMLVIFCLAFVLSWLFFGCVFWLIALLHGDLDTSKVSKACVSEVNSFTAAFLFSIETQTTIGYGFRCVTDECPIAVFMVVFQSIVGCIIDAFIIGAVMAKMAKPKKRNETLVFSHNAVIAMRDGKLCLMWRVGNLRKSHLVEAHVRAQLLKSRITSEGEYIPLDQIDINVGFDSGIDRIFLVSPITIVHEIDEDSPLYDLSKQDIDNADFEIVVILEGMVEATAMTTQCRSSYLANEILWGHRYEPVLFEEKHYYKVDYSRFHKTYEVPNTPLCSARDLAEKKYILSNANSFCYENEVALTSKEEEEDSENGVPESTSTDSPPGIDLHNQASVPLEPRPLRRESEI
KCNQ1 block: inhibitors of human KCNQ1 potassium channel; B-score at 10 µM; 310,000 tested, 1.3% active; P51787; CHO-K1 KCNQ1, FluxOR thallium flux fluorescence; hits give high values;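 active means compounds whose thallium flux B-score, printed positive for inhibition, exceeds three library SD while starting fluorescence stays within three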;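 further: channel opened by potassium depolarization with thallium stimulus after 20 min compound exposure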
KCNQ1 pot: potentiates or activates the human KCNQ1 potassium channel; 310,000 tested, 0.35% active; B-score at 10 µM; P51787; CHO-K1 KCNQ1, thallium flux FluxOR fluorescence; hits give high values; AID 2648;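 active means fluorescence ratio B-score, a plate-corrected score, at least three library SD, with initial intensity B-score within 5 SD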
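Assay system: stable KCNQ1 CHO-K1 line; medium: assay buffer, equal DMSO in all wells; timing: 90 min dye loading and 20 min compound exposure, both at room temperature; technique: kinetic FluxOR thallium fluorescence, 10-s 1-Hz baseline, 110-s post-stimulus read; read-out basis: B score of baseline-normalized fluorescence ratio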
KCNK9 block conf: human KCNK9 inhibitor confirmation. shares compounds with KCNK9 block. HEK293 KCNK9 cells, FluxOR thallium flux fluorescence. inhibition, % at 10 µM. 4,900 tested, 43% active;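 active means thallium signal inhibited by more than 5 SD of the compound-free buffer control wells, on both duplicate plates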
Kir2-1 spec: selectivity of KCNK9 modulators against mouse Kir2.1; shares compounds with KCNK9 block; Kir2.1 cells, FluxOR thallium flux fluorescence; inhibition, % at 10 µM; 4,900 tested, 4% active; AID 492993;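 active means thallium signal drop more than 5 SD beyond the mean of the no-compound control wells, seen in both duplicate plates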;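 further: signal is fluorescence rise after thallium addition divided by baseline fluorescence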
HEK293 Tl ctr: second check of KCNK9 modulator effects in non-induced HEK293 cells. 4,900 tested, 40% active. inhibition, % at 10 µM. shares compounds with KCNK9 block. FluxOR thallium flux;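 active means thallium signal drop beyond 5 SD of the untreated control mean, on both duplicate plates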
Hits are given with their value; – = inactive; · = no result shown. Compounds with a hit are over-represented: about 3.8% of the library has one in this group of screens.

SMILES	KCNK3 inh	KCNK9 block	hERG protect	Kir21 inh	KCNQ1 block	KCNQ1 pot	KCNK9 block conf	Kir2-1 spec	HEK293 Tl ctr
Cc1c(C(=O)NC(c2ccccn2)C(F)(F)F)oc2c(F)cccc12 (stereo not given)	–	–	–	–	–	–	·	·	·
COc1ccc(NC(=O)c2ccc(C(=O)c3cc(OC)ccc3OC)cc2)cc1	–	–	–	–	–	–	·	·	·
CCc1ccccc1OCCCCN1CCCC1	–	–	–	–	–	–	·	·	·
O=C1CN(C(=O)NCCC(=O)NC2CCCCC2)c2ccccc2N1	–	–	–	–	–	–	·	·	·
O=C(COc1ccc(Cl)cc1Cl)NCCCCc1ccccc1	–	–	–	–	–	–	–	–	24%
Cc1cc(C)nc(NCCC(=O)O)n1	–	–	–	–	–	–	·	·	·
O=C(Nc1nc(-c2ccccc2)c(-c2ccccc2)s1)c1ccc(S(=O)(=O)N2CCCCC2)cc1	–	–	–	–	–	–	·	·	·
O=C(OCc1ccccc1)N1C=CC2CC1c1c(Cl)cccc12 (stereo not given)	–	·	·	·	·	·	·	·	·
COc1ccc(-c2csc(NC(=O)c3ccc(C(C)(C)C)cc3)c2C(=O)O)cc1	–	–	–	–	–	–	–	–	–
Cc1cc(C)nc(SCc2csc(-c3ccccc3)n2)n1	–	-11.4	–	–	–	–	53.0%	–	35.0%
CC(=C/c1ccc(C(C)C)cc1)/C=N/NC(=O)CSc1ccccn1	–	-20	–	–	–	–	60%	–	45%
CCOC(=O)CSc1nc(-c2ccccc2)nc2ccccc12	–	–	–	–	–	–	·	·	·
COC(=O)c1ccccc1NC(=O)C1CCN(S(=O)(=O)c2cc(C)ccc2OC)CC1	–	–	–	–	–	–	·	·	·
COc1cccc(OCC(=O)N(C)Cc2nc(-c3cccc(C)c3)no2)c1	–	–	–	–	–	–	–	–	–
COc1ccc(S(=O)(=O)n2ccc(-c3cnc(-c4ccccc4)s3)n2)cc1	–	-9.99	–	–	–	–	–	–	31.0%
O=[N+]([O-])c1c(C(Cl)Cl)nn(-c2ccc(Cl)cc2)c1N1CCCCC1	–	–	–	–	–	–	–	–	–
CC(=O)c1ccc(NC(=S)NN2C(C)CCCC2C)cc1 (stereo not given)	–	–	–	–	–	–	·	·	·
CCN(Cc1cccs1)C(=O)CN1C(=O)NC(c2ccccc2)(c2ccccc2)C1=O	–	·	·	·	·	·	·	·	·
COc1ccc(C(=O)Nc2sc3c(c2C(=O)NCc2ccco2)CCCC3)cc1OC	–	-12	–	–	–	–	31%	–	–
CCCCOC(=O)CSC(=S)N(C)Cc1cccs1	–	–	–	–	–	–	–	–	–
C/C(=N\N=c1/scc(C)n1Cc1ccco1)c1cccc([N+](=O)[O-])c1	–	-8.73	–	–	–	–	–	–	–
CC(C)(C)c1ccc(OCCNCc2ccccc2)cc1	–	–	–	–	–	–	·	·	·
Cc1ccc2[nH]nc(C(=O)N3CCCC(C(=O)c4ccc(Cl)cc4)C3)c2c1 (stereo not given)	–	–	–	–	–	–	–	–	–
CCN(CC)C1=N/C(=C\c2ccco2)C(=O)N1c1ccccc1	–	–	–	–	–	–	·	·	·
O=C(CCCc1ccccc1)NCCCc1ccccc1	–	–	–	–	–	–	–	–	–
COc1ccc(C(C)=O)cc1CSc1nc2ccccc2c(=O)n1-c1ccccc1C	–	-9	–	–	–	–	32%	–	32%
COn1c(SCc2ccc(Cl)cc2)nc2ccccc2c1=O	–	-18	–	–	–	–	66%	–	34%
CCOc1cc(/C=C2/C(=N)N3C(=NC2=O)SN=C3S(C)(=O)=O)ccc1OS(=O)(=O)c1ccccc1	–	–	–	–	–	–	–	–	–
